Screening results: PubChem, several laboratories
Shown are actives, neighbours in structure and some others; about 4% of the full set was active somewhere.
MT stabilizer = microtubule stabilization, imaging screen | % tubulin-high responders, % at 10 µM | hit rate 0.83% among 200,000 | HeLa tubulin immunostaining HCS, 24 h; share of cells brighter than vehicle mean+2SD;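 active = plate Z-score above 3 for both tubulin-high and condensed-nucleus cell shares, with cell loss under 80%, at 10 µM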;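 also: anti alpha tubulin signal scored within the nucleus-defined area of each cell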
Pf gamet viab = kills late stage P. falciparum gametocytes. P. falciparum stage V gametocytes, ATP luminescence, 24 h. inhibition, % at 10.9 µM. hit rate 0.065% among 150,000;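 active = inhibition above the mean plus 3 SD of compounds within the control limits, set per campaign, cut at about 38% in these data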;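 also: 0% = DMSO wells and 100% = medium only without gametocytes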
Cl transport mod = modulators of human KCC2 chloride dependent transport | hit rate 2.2% among 190,000 | KCC2 cells, thallium flux FluoZin-2 fluorescence | Q9H2X9 | B-score of Tl+ flux slope (higher = more flux/activation; lower = inhibition) at 10 µM;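 active = thallium flux slope and its plate-corrected score both differing from the plate sample mean at a set confidence after two filtering rounds, in either direction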;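 also: slope of fluorescence scaled to starting intensity during 10 to 20 s after thallium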
Target sequence (Q9H2X9 whole entry, looked up): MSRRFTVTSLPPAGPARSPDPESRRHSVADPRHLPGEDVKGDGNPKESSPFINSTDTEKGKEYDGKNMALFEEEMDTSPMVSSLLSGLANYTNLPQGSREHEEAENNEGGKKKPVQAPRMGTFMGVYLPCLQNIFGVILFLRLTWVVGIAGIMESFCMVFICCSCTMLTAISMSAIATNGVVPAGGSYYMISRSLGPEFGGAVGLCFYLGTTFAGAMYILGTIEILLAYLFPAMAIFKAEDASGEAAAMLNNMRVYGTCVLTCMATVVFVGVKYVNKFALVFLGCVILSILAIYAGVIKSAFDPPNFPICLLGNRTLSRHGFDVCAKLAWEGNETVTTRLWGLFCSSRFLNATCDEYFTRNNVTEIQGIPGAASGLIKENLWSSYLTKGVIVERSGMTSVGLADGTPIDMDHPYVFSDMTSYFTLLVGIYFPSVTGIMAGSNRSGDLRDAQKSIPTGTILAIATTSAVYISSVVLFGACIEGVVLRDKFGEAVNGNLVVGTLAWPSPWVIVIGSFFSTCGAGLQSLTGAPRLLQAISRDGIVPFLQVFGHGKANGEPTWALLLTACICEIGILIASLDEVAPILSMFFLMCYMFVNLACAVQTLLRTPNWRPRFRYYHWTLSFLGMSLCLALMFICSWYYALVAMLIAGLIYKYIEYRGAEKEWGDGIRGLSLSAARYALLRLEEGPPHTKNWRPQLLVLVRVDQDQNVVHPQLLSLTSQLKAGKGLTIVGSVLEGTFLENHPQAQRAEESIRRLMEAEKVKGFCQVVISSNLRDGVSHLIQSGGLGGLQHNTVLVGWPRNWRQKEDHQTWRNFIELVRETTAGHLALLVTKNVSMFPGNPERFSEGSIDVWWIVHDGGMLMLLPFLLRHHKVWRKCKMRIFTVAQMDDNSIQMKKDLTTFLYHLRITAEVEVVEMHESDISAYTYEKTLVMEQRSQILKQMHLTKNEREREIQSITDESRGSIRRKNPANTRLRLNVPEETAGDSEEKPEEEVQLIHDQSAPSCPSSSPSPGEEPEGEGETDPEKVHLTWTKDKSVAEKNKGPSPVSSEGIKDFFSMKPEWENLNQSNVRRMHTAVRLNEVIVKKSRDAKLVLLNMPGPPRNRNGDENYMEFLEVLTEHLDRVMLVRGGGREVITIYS
b-catenin transl = modulators of beta-catenin nuclear translocation; HeLa beta-catenin nuclear translocation, immunofluorescence imaging; hit rate 0.3% among 190,000; nuclear translocation activity, % at 5 µM;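 active = nuclear translocation activity above 50% at 5 µM, with a well cell count of 50 or more; inconclusive = wells under 50 cells across six images, flagged as toxic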;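 also: per-cell ratio of nuclear to cytoplasmic median beta-catenin stain intensity; plate controls were DMSO negative control for no effect and GSK-3 inhibitor IX positive control for full effect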
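assay system = human HeLa cells, endogenous beta-catenin | times = compound treatment 24 h, 37°C, 5% CO2 | detection = Anti-beta-catenin immunofluorescence on PFA-fixed, Triton-permeabilized cells, DAPI nuclei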
WT yeast gro inh = growth inhibition of WT yeast, mitochondrial fusion screen; mitochondrial fusion phenotypic screen, WT strain; inhibition, % at 10 µM; hit rate 2.1% among 190,000; AID 1362; in the data active = inhibition above about 58%; tested in S. cerevisiae
KCC2 secondary = KCC2 (human) modulation, secondary assay; shares compounds with Cl transport mod; HEK293-KCC2, thallium flux, FluoZin2 fluorescence; stronger effect = higher value; normalised thallium flux (F/F0 slope) at 10 µM; hit rate 15% among 3,700; AID 1713;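 active = thallium flux slope above the same plate's solvent-only control mean plus 3 SD; inconclusive = the two replicate wells disagree; inactive = no significant difference from solvent-only control wells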
KCC2 bumet counter = bumetanide-insensitive thallium flux in KCC2 cells with ouabain, counter-screen. shares compounds with Cl transport mod. HEK293-KCC2 + bumetanide/ouabain, thallium flux FluoZin2; stronger effect = higher value. normalized thallium flux at 10 µM. hit rate 49% among 3,700;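 active = thallium entry rate above the same plate's blocked-transporter control wells by more than 3 SD; inconclusive = the two repeat wells disagree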;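 also: raw slope of fluorescence over initial fluorescence between 10 and 20 s after thallium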
KCC2 secondary2 = KCC2 (human) modulation, second secondary assay | normalized thallium flux at 10 µM | hit rate 23% among 3,700 | shares compounds with Cl transport mod | HEK293-KCC2, thallium flux FluoZin2 fluorescence; actives lie on both sides; F/F0 rise rate, 10–20 s post-thallium;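 active = thallium flux slope more than 3 SD above or below the plate's solvent-only control mean, mostly below; inconclusive = the two repeat wells disagreed; inactive = no significant shift from solvent-only controls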;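 also: raw slope with 0.1% DMSO as baseline and bumetanide as block control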
HEK counter1 = counter-screen for KCC2 modulators: effect in parental HEK293 cells. thallium flux FluoZin2, ouabain; baseline-ratio fluorescence slope, 10–20 s after thallium. shares compounds with Cl transport mod. AID 1716. hit rate 46% among 3,700. thallium flux rate (normalised fluorescence) at 10 µM;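 active = thallium flux rate significantly above the same plate's solvent-only control wells, beyond their mean plus 3 SD; inconclusive = the two replicate wells gave conflicting results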
KCC2 retest ouab = KCC2 (human) modulation, ouabain retest; shares compounds with Cl transport mod; HEK293-KCC2, thallium flux FluoZin2 fluorescence; bidirectional: low = inhibitor, high = activator; raw Tl+ flux slope (below DMSO = inhibition, above = activation) at 10 µM; hit rate 48% among 3,700;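 active = thallium flux slope beyond 3 SD from same-plate DMSO control mean in most replicates, usually higher, sometimes lower; inconclusive = repeat tests gave conflicting results; inactive = no significant difference from controls in most replicates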;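 also: slope of initial-normalized fluorescence between seconds 10 and 20 after thallium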
HEK counter2 = counter-screen for KCC2 modulators: effect in parental HEK293 cells | shares compounds with Cl transport mod | thallium flux FluoZin-2 fluorescence slope | thallium flux slope at 10 µM | hit rate 33% among 3,700;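 active = thallium flux slope above the same plate's solvent-control mean plus 3 SD in both duplicate wells; inconclusive = duplicate wells that disagreed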;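 also: run without ouabain in cells lacking the KCC2 cotransporter; slope of fluorescence scaled to its starting value between 10 and 20 s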
Numbers without * were called inactive; ? = inconclusive; nt = no result given.

SMILES	MT stabilizer	Pf gamet viab	Cl transport mod	b-catenin transl	WT yeast gro inh	KCC2 secondary	KCC2 bumet counter	KCC2 secondary2	HEK counter1	KCC2 retest ouab	HEK counter2
O=C(COC(=O)Cc1ccccc1F)Nc1cc(S(=O)(=O)N2CCOCC2)ccc1N1CCCC1	3	11	-1.8	1	-8	nt	nt	nt	nt	nt	nt
S=c1[nH]nc(COc2ccc(Cl)cc2)n1Cc1ccco1	6	nt	10*	0	31	0.0096	0.057*	0.029	0.012*	0.028*	?
O=C(Nc1ccccc1)/C(=C\c1ccncc1)NC(=O)c1ccccc1	2	10	5.4*	0	12	0.015	0.0051	0.027	?	0.017	0.011
NC(=S)N=Nc1c(O)n(CCCl)c2ccccc12	3	10	13*	-1	21	0.024*	0.031*	?	0.018*	0.027*	0.019*
Cc1nonc1C1CCCN1Cc1cn[nH]c1-c1ccc2c(c1)OCO2 (stereo not given)	2	9	0.78	-2	2	nt	nt	nt	nt	nt	nt
Cc1ccc(-c2ccc(SCC(=O)Nc3ccc4c(c3)OCCO4)nn2)cc1	2	6	-0.071	-1	2	nt	nt	nt	nt	nt	nt
C=CCOC(=O)C1=C[C@H](c2coc3ccccc3c2=O)C[C@H](OCc2ccc(CO)cc2)O1	2	nt	-2.2	-1	-25	nt	nt	nt	nt	nt	nt
N#Cc1nc(-c2ccco2)oc1N1CCC(Cc2ccccc2)CC1	2	-3	nt	nt	29	0.0067	0.0048	0.025*	0.007	?	0.011
O=C(N/N=C/c1ccc2c(c1)OCO2)c1ccc(Br)o1	5	-4	-0.094	1	3	nt	nt	nt	nt	nt	nt
CCOc1ccc2c(c1)C(=NNC(=O)c1ccncc1)c1cc(OCC)ccc1-2	4	nt	30*	-2	-1	0.015*	0.033*	0.032	0.018*	0.079*	0.012*
C=CCN(c1ccc(C(=O)NCCCn2ccnc2)cc1)S(C)(=O)=O	nt	9	nt	nt	nt	nt	nt	nt	nt	nt	nt
O=C(NC1CCN(C(=S)NCCc2ccccc2)CC1)C1CCCCC1	2	3	0.014	1	4	nt	nt	nt	nt	nt	nt
CCn1nnnc1SCC(=O)Nc1nc(-c2cccs2)cs1	4	nt	-4.1*	7	20	0.0088	0.0063	?	0.0067	0.014*	0.01
O=C(Nc1ncc2c(n1)-c1ccccc1CC2)c1ccc(Cl)cc1	1	1	-2.1	nt	17	nt	nt	nt	nt	nt	nt
Cn1c(=O)c2c(ncn2CC(O)CNc2cccc(Cl)c2)n(C)c1=O (stereo not given)	1	nt	-0.83	-1	-4	nt	nt	nt	nt	nt	nt
Cc1cc(-c2cccs2)c(C#N)c(=S)[nH]1	nt	3	33*	2	nt	0.024*	0.034*	?	?	0.038*	?
O=c1c2cc3c(cc2[nH]c(=S)n1C1CCN(Cc2ccccc2)CC1)OCO3	2	-18	18*	nt	5	0.011*	0.061*	0.033	0.017*	0.044*	0.011*
Cc1ccc(C)c(N=Nc2ccc(O)c3ncccc23)c1	6	-16	13*	-1	0	?	0.012*	0.032	0.01*	0.032*	?
CCOc1ccc2c(c1)c(N=NC(N)=S)c(O)n2C	nt	24	8.2*	0	nt	?	0.035*	0.039	0.015*	0.027	0.012*
O=C1N(Cc2cccc(Cl)c2)C[C@@H]2C[C@@H](c3cccc4cccnc34)N3CCC[C@@]123	3	7	-1	-2	15	nt	nt	nt	nt	nt	nt
CCCCCCC(C)n1[nH]c(=O)c2c(C)cc(C)nc21 (stereo not given)	nt	11	-0.008	0	nt	nt	nt	nt	nt	nt	nt
COc1ccc(CCN2CC(C(=O)NCc3ccc(F)cc3)CC2=O)cc1OC (stereo not given)	nt	-1	0	1	nt	nt	nt	nt	nt	nt	nt
O=c1[nH]c2cc3c(cc2cc1CN(Cc1nnnn1CC1CCCO1)C1CCCCC1)OCO3 (stereo not given)	2	12	7.4*	-3	4	0.0057	?	0.025*	0.0068	0.016*	?
CC(c1nccs1)N(C)c1nc2nonc2nc1N(C)C (stereo not given)	3	11	-0.12	1	0	nt	nt	nt	nt	nt	nt
C/C(=N\NC(=O)c1cc([N+](=O)[O-])cc([N+](=O)[O-])c1)c1ccco1	3	8	38*	-1	-2	0.03*	0.075*	?	0.038*	0.055*	0.017*
SMILES	MT stabilizer	Pf gamet viab	Cl transport mod	b-catenin transl	WT yeast gro inh	KCC2 secondary	KCC2 bumet counter	KCC2 secondary2	HEK counter1	KCC2 retest ouab	HEK counter2
CCOC(=O)c1c(N2C(=O)Nc3cc(Cl)c(Cl)cc3N2O)sc2c1CCCCC2	3	nt	-5.2*	nt	-61	0.0085	0.013*	0.029	0.0076	?	0.0099
COc1ccc(-c2cn(-c3ccc(C)cc3)c(=O)n2CC(=O)Nc2ccc(OC)cc2OC)cc1	2	8	nt	nt	-5	0.0067	0.0043	0.029	0.0078	0.017	0.011
CCC(C)NS(=O)(=O)c1ccc(NC(=O)CNCc2cccs2)cc1 (stereo not given)	nt	0	nt	nt	nt	nt	nt	nt	nt	nt	nt
Cn1c(=O)c2ncn(CC(=O)NCCOCc3ccccc3Cl)c2n(C)c1=O	5	-1	0.87	nt	1	nt	nt	nt	nt	nt	nt
CCOc1ccc(-c2[nH]ncc2-c2csc(C)n2)c(O)c1	7	-6	0.54	3	-7	nt	nt	nt	nt	nt	nt
N=C1SCC(=O)N1c1ncc(Cc2ccccc2Cl)s1	5	-21	11*	-2	52	0.011	0.019*	0.03	0.014*	?	0.011
CCOC(=O)C1=C(CC)Nc2ccccc2N=C1NC(=O)c1ccc(S(=O)(=O)N(C)C)cc1	1	nt	nt	0	-13	nt	nt	nt	nt	nt	nt
S=C(NCCc1ccccc1)NCc1cccs1	1	-4	-4.4*	nt	-10	0.019	0.0045	0.025*	0.007	0.014	0.0099
N#Cc1c(-c2ccccc2)nc(SCc2nc(N)nc(N3CCCCC3)n2)[nH]c1=O	2	15	-2.7*	nt	-11	?	0.0046	0.025*	0.0059*	0.012*	?
Cc1ccc(CNC(=O)C2CCCN(S(=O)(=O)c3c(C)noc3/C=C/N(C)C)C2)cc1 (stereo not given)	nt	5	0.029	0	nt	nt	nt	nt	nt	nt	nt
Cc1ccc(Cn2nnc3c(=O)n(CC(=O)NCc4ccco4)cnc32)cc1	5	19	-2.9*	5	-11	0.0073	0.0039	?	?	0.015*	0.01
